In ChEMBL document CHEMBL4513216, “Probing the Open Global Health Chemical Diversity Library for Multistage-Active Starting Points for Next-Generation Antimalarials” (ACS Infect Dis, 2020):

Test: Toxicity liver stage against HepG2, at 10uM
Format: cell-based
Parameters: test concentration 10 uM, cell line HepG2-A16-CD81EGFP
Conditions: human, HepG2-A16-CD81EGFP cells; read-out: INHIBITION
Summary of the method: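 Uninfected HepG2-A16-CD81EGFP cells, 3 × 10^3 per well, 1536-well, plated on prespotted compound at 10 μM final, parasite-free screening media added to match infected plates; puromycin 10 μM positive, DMSO 0.5% negative; run in parallel with 48 h PbLuc assay at 37 °C, 5% CO2; viability by CellTiter-Glo luminescence, normalized to controls.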

SMILES | cytotoxicity at 10 µM [%]
CCC(C)[C@H](N)c1nnc(SCC(=O)Nc2ccc(C)cc2C)o1 (stereo not given in full) | -3.32
COc1cccc(CNc2ccc(F)c(Cl)c2)c1O | 4.56
O=C(NCC1CCCO1)C1CCN(Cc2nc(C3CC3)no2)CC1 (stereo not given) | 1.11
CCC1CCCCCN1C(=O)c1nnc2ccccc2c1N (stereo not given) | 7.85
c1ccc(CCCN2CC[C@H](c3nnc(-c4ccccc4)o3)C2)cc1 | 4.77
O=C(NC1CC1)C1CCCN(c2cc(-n3cncn3)ncn2)C1 (stereo not given) | 10.1
O=C(Cn1cnc(-c2ccccc2)cc1=O)Nc1ccncc1 | 3.48
CS(=O)(=O)NC1(CCc2ccc(NC(=O)C3CC3)nc2)CCCCC1 | 6.56
CC(=O)N1CCC(CCc2ccnc(Nc3ccccn3)c2)CC1 | 5.57
CC(C)N1CCCCC1c1cncc(Cl)n1 (stereo not given) | 8.41
Cc1ccc(Nc2nccc(C3CCN(C(=O)CO)C3)n2)nc1 (stereo not given) | -2.56
O=C(c1ccc(Oc2cccnc2)cc1)N1CCN(CCO)CC1 | -41.5
CC(NCC1(N(C)C)CCOCC1)c1ccc(SC(F)F)cc1 (stereo not given) | -0.79
O=C(C1CCOc2ccccc21)N1CCOc2ccc(F)cc21 (stereo not given) | -7.54
CC(C)n1nnnc1-c1ccc(NC(=O)CCC(F)(F)F)cc1F | -2.5
COc1cc(CNc2nc(C(F)(F)F)no2)cc(OC)c1OC | 1.66
CCCNC(=O)c1cnc2n1CCCC2 | -3.19
CNC(=O)COC(=O)c1cccc(-n2ccc(C(F)(F)F)n2)c1 | -39.5
Cc1cc(NC(=O)CCCn2ccnc2C)nc(C(C)C)n1 | -5.73
CN(Cc1ccc(Cl)cc1)C(=O)Nc1cnn(CC(N)=O)c1 | -17.6
Cc1cc(Nc2ccc3c(c2)CC(=O)N3)nc(C2CC2)n1 | 0.658
CCc1n[nH]c(C2CN(C(=O)COCC(F)(F)F)CCO2)n1 (stereo not given) | -3.48

SMILES | cytotoxicity at 10 µM [%]
CN(Cc1ccc(Br)o1)C(=O)Nc1cccnc1 | -7.91
CC(=O)NCC(=O)NC1CCc2nccn2C1 (stereo not given) | -6.99
O=C(NCc1ccccc1CN1CCC(O)CC1)Nc1ccccc1 | 7.77
O=C(NCc1ccc(F)cc1)NCC1(N2CCOCC2)CCSC1 (stereo not given) | 1.84
Cc1ccc(CN(C)C(=O)CN2CCCCC2Cn2cncn2)o1 (stereo not given) | 0.508
CS(=O)(=O)CCNC1CCCN(Cc2noc(C3CC3)n2)C1 (stereo not given) | -1.38
Cc1ccc(CNc2ccccc2-n2ccc(C)n2)nc1 | 5.7
CC(O)CN1CCN(C(=O)c2cnc(OC(C)C)c(Cl)c2)CC1 (stereo not given) | -19.5
NC(=O)NC(=O)CCN1CCC(C(=O)c2cc(F)ccc2F)CC1 | 9.69
CN(Cc1ccsc1)C(=O)Cn1c(CS(C)(=O)=O)nc2ccccc21 | 6.96
CC1COc2ccccc2N1C(=O)c1ccc(=O)n(C)c1 (stereo not given) | -3.42
OC1CCN(c2cnnc3ccccc23)CC1 | -0.561
O=S(=O)(NCc1ccc(S(=O)(=O)N2CCCC2)s1)c1ccc(Cl)c(Cl)c1 | -41.8
O=S(=O)(CC1CCOCC1)NCc1ncc(-c2ccccc2)o1 | -12.6
CCc1cnc(CNC(=O)N2CCCC(c3ncc[nH]3)C2)s1 (stereo not given) | 8.2
COCCN1CCC(CNC(=O)C2(NC(C)=O)CCCCC2)CC1 | 5.46
CSCCC(NC(=O)c1ccc2ccccc2n1)C(=O)NC(C)C (stereo not given) | 9.3
O=C1CN(c2ccc(CNc3cncc(-n4cccn4)n3)cc2)CCN1 | -13.3
COc1ccc(CS(=O)(=O)CC(=O)NCc2ccccc2F)cc1F | 3.33
NC(=O)c1nc2c(s1)CCN(C(=O)Nc1ccccc1)CC2 | 12.5
O=C([C@@H]1CCCO1)N1CCOCC2(CCN(Cc3cccnc3)C2)C1 (stereo not given in full) | -108
CN1CCN(Cc2cnc3n2CCN(C(=O)c2ccccn2)C3)CC1 | -88.7

SMILES | cytotoxicity at 10 µM [%]
O=C(C1CCOCC1)N1CCN(CC2CC2)c2ncccc2C1 | -107
Cc1ccc2c(n1)N(CCN(C)C)CCN(C(=O)c1ccsc1)C2 | -57.3
O=C(c1ccccn1)N1CCC2(CC1)CN(c1cncnc1)C(=O)CO2 | -67
Cc1ccc(CN2CCN(C)c3ncccc3C2)o1 | -79.6
COCC(=O)N1C[C@@H]2OCCN(Cc3c(C)noc3C)[C@@H]2C1 | -0.722
COc1ccc(C(=O)N2CCC(Oc3cccc(C)c3)(C(=O)O)CC2)o1 | 9.24
Cc1cc(C)c2c(N3CCN(CCN4CCOCC4)CC3)ncnc2n1 | 3.04
COCCN(C)C(C(=O)O)c1ccc2ccccc2c1 (stereo not given) | 3.54
FC(F)(F)c1ccnc(N2CCCC(N3CCOCC3)C2)c1 (stereo not given) | -24.7
CCc1cnc(C)nc1NC(C)C(=O)Nc1cc(F)ccc1C (stereo not given) | -0.682
COCC(=O)NCc1cc2n(n1)CCCN(CCCC1CCCC1)C2 | -5.01
CO[C@H]1CN(C(C)C)C[C@@H]1NC(=O)Nc1ccc(C(F)(F)F)cc1 | 2.05
O=C(CCc1cc2n(n1)CCCNC2)NCCCSC1CCCCC1 | -5.52
COc1ccccc1OC1(C(=O)O)CCN(c2ccccn2)CC1 | 4.52
Fc1ccc(-n2cccn2)c(CN2CCCCC2CCn2ccnc2)c1 (stereo not given) | -11.3
CN(Cc1ccccc1-n1cccn1)C[C@@H]1CCCN2CCCC[C@H]12 | -8.2
CC(C)c1cc(N2CCC3(CCN(C)C3)C2)ncn1 (stereo not given) | -11.8
Cc1nc(CCNC2CCN(Cc3ccccc3)C2)sc1C (stereo not given) | 12.3
COCCn1ccnc1C1CCCN(C(=O)c2cc(F)cc(F)c2)C1 (stereo not given) | 8.86
CC(=O)N1CCCn2nc(CNS(=O)(=O)N(C)C(C)C)cc2C1 | 3.54
Cc1nc(O)cc(C2CCCN(C(=O)c3cccc(N(C)C)c3)C2)n1 (stereo not given) | -6.47
CCc1nnc(CN(CC)C(=O)CCc2scnc2C)o1 | 7.22

SMILES | cytotoxicity at 10 µM [%]
COc1cccc([C@@H]2CN(C3CSCCSC3)C[C@H]2C(=O)O)c1 | 2.95
Cn1c(-c2ccc(F)cc2)cn2cc(C(=O)N3CC[C@@H](O)C3)nc2c1=O | 11.1
Cc1noc(CC2CCN(Cc3ccc(CCC(C)(C)O)cc3)CC2)n1 | -2.18
Cn1cc(CN2CCC(CCC(=O)NCc3ccc(F)cc3)CC2)cn1 | -19.5
Cc1n[nH]c(C)c1CCCN(C)Cc1c[nH]nc1-c1ccc(F)cc1 | 3.45
CCOCc1nc2c(c(NC(CC)c3ccnn3C)n1)CCNCC2 (stereo not given) | -5.53
Cc1nc(N2CCC3(CCCN(CCO)C3=O)C2)c2sccc2n1 (stereo not given) | -0.456
CCCc1nccn1-c1ccc(C(O)CN2CCOCC2)cc1 (stereo not given) | 3.43
CN(C)CC1(O)CCN(C(=O)c2cnc(CN3CCCC3)s2)C1 (stereo not given) | 0.245
CN(C)CCCn1ccc(-c2cccc(-c3cncnc3)c2)n1 | 2.51
CCC(CO)N(Cc1ccccn1)C(=O)c1cccc(C#N)c1 (stereo not given) | -3.67
CCn1cc(CNC(=O)CCc2nnc(-c3ccc(C)s3)o2)cn1 | -2.83
COc1ccc2c(c1OC)Cc1c-2nc(N)c(C#N)c1C1CCOC1 (stereo not given) | 28.6
Cc1nnc(CCNC(=O)C2CC(=O)N(C(C)(C)C)C2)s1 (stereo not given) | -3.27
NC(=O)C1CCCN(Cc2ccc(C(=O)Nc3cnns3)cc2)C1 (stereo not given) | 13.7
O=C(NCCc1cnccn1)c1ccc(S(=O)(=O)NC2CCC2)cc1 | 7.63
COc1ccc(OC)c(C2CCN(C(=O)C3CCS(=O)(=O)CC3)C2)c1 (stereo not given) | 1.21
COc1ccc(-n2ccc(C(=O)NCCN3CCCCC3)n2)cc1 | -2.87
COc1c(CNCC(O)c2ccccc2F)c(C(C)C)nn1C (stereo not given) | -8.91
Cc1ccc(C(O)CNC(=O)NCc2c(C)cc(C)[nH]c2=O)cc1 (stereo not given) | -3.9
CC(C)(C)c1n[nH]c(C2CN(C(=O)C3=COCCC3)CCO2)n1 (stereo not given) | -5.74
O=C(NCCN1CCCS1(=O)=O)c1scnc1Cl | -3.67

SMILES | cytotoxicity at 10 µM [%]
Cn1cc(-c2nc(C(=O)N3CCCC3Cn3cccn3)cs2)cn1 (stereo not given) | -9.25
CCCc1n[nH]c(C2CN(C(=O)c3ccc(C)[nH]c3=O)CCO2)n1 (stereo not given) | 0.238
CCOc1ccccc1C1=CCN(C(=O)C2CCN(C)C(=O)C2)CC1 (stereo not given) | 2.58
Cc1ccccc1C1(CNC(=O)NC(C)c2nncn2C)CC1 (stereo not given) | -5.59
Cc1nc(C)n(CC2CCCN2Cc2cc(-c3cccs3)on2)n1 (stereo not given) | -0.367
COc1cc(CNCc2ccnc(N3CCOCC3)c2)cc(Cl)c1OC | -8.7
Cc1c(F)cc(C(=O)O)cc1S(=O)(=O)Nc1ccc2c(c1)OCCO2 | -1.45
c1ncn(CC2CCCN2Cc2cn3ccsc3n2)n1 (stereo not given) | -10.1
Cc1cc(C(C)C(=O)N2CCCN(Cc3cscn3)CC2)c(C)o1 (stereo not given) | -1.58
COc1ccc(-c2noc(CN3CCc4cncnc4C3)n2)cc1 | -0.215
CC(C)c1ncc2c(n1)CN(Cc1ccc(C(N)=O)cc1)CC2 | -14.2
CCCn1nc2c(cc1=O)CN(CC(=O)Nc1ccncc1)CC2 | -17.8
CCc1ccsc1C(=O)N1CCN(C(=O)CC(F)(F)F)CC1 | -9.88
CN(C)C(=O)CN1CCCC2(CCN(c3ccsc3)C2=O)C1 (stereo not given) | 9.88
Cc1cccc(CN2C(=O)CC[C@@H]3[C@H]2CCN3Cc2nccn2C)n1 | -81.9
CNC(=O)COC1COC2(CCN(Cc3cccnc3OC)CC2)C1 (stereo not given) | 7.61
COc1cccc(N2CC3(CCN(Cc4nccn4C)C3)CC2=O)c1 (stereo not given) | -83
Cc1cnc(C(=O)N2CC[C@H]3[C@@H]2CCC(=O)N3c2cccnc2)cn1 | -81.9
Cc1cnc(N2CC3(CCN(S(=O)(=O)C4CC4)C3)C2)nc1 | -109
O=C1CO[C@@H]2CN(Cc3ccncc3)C[C@H]2N1Cc1ccncc1 | -85
O=C(Cc1cccnc1)N1C[C@H]2CC[C@@H](C1)N(Cc1ccccc1)C2=O | 7.93
COC1C[C@@H]2CN(C(=O)c3cccc4c3OCCO4)C[C@@H]2C1 (stereo not given in full) | 7.77
